Seven compounds from ChEMBL document CHEMBL1125019 (J Med Chem, 1990) can be followed below.

By IC50 is commonly meant the concentration at which inhibition is half-maximal. High values mean weaker potency in that assay, low ones greater potency in that assay.

Molecules are shown by their SMILES.

The target in one assay is D(1A) dopamine receptor (Rattus norvegicus, UniProt P18901). The experiment in a line: Binding affinity against Dopamine receptor D1 from rat brain corpus striatum membrane. Summed up:
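Four to six concentrations of each test agent. IC50 ± SEM obtained by computer-assisted curve fitting; Ki derived from IC50 using the Kd and ligand concentration.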

The next assay addresses D(2) dopamine receptor (Rattus norvegicus, UniProt P61169). The experiment in a line: Binding affinity against Dopamine receptor D2 from rat brain corpus striatum membrane.

Sequence of D(1A) dopamine receptor (P18901 whole entry): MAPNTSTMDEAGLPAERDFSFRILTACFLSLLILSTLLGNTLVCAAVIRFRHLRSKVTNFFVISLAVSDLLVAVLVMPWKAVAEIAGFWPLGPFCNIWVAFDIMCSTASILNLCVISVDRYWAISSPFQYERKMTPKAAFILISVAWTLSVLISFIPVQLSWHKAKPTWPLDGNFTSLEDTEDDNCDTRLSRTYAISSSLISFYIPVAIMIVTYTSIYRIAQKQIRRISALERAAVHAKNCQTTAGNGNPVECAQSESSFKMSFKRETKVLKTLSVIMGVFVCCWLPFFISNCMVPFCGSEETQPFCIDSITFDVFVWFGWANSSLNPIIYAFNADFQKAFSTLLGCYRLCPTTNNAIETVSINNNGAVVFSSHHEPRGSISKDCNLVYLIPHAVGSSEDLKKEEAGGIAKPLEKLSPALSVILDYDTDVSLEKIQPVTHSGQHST
Sequence of D(2) dopamine receptor (P61169 whole entry): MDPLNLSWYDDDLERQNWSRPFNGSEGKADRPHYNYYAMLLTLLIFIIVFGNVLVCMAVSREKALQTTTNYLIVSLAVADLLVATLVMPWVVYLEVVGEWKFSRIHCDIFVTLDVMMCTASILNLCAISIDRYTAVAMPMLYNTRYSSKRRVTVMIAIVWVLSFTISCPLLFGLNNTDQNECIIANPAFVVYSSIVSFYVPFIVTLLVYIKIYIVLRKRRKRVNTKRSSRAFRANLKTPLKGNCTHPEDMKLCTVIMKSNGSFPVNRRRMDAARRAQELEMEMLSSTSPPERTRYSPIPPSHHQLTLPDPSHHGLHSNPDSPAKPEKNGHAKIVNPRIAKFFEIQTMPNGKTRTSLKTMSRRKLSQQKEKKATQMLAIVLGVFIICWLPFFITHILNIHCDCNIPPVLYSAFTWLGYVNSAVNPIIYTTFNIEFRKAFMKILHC

As to `CCCN1CCc2cc(F)cc3c2[C@H]1Cc1ccc(O)c(O)c1-3`, the IC50 came to 1300 nM at D(1A) dopamine receptor and 0.071 nM on D(2) dopamine receptor.
`CCCN1CCc2cc(F)cc3c2[C@H]1Cc1ccc2c(c1-3)OCO2`: the IC50 at D(1A) dopamine receptor was 3100 nM; on D(2) dopamine receptor, 97.6 nM.
Take `CCCN1CCc2cc(N)cc3c2[C@H]1Cc1ccc(O)c(O)c1-3`: the IC50 is > 10000 nM at D(1A) dopamine receptor and 5.5 nM on D(2) dopamine receptor.
For `CCCN1CCc2cc(N)cc3c2[C@H]1Cc1ccc2c(c1-3)OCO2`, in that order: > 10000 nM and 704 nM.
Turning to `CCCN1CCc2cc(O)cc3c2[C@H]1Cc1ccc(O)c(O)c1-3`, the figures for the IC50 on D(1A) dopamine receptor and on D(2) dopamine receptor were 1720 nM and 0.32 nM, respectively.
As to `CCCN1CCc2cc(Br)cc3c2[C@H]1Cc1ccc(O)c(O)c1-3`, the IC50 was 970 nM on D(1A) dopamine receptor and 0.89 nM on D(2) dopamine receptor.
For `CCCN1CCc2cc(OC)cc3c2[C@H]1Cc1ccc(O)c(O)c1-3`, in that order: 3340 nM and 1.02 nM.
